ChEMBL document CHEMBL4732214, “Highly Selective Y Receptor Antagonist Binds in an Allosteric Binding Pocket” (J Med Chem, 2021)
Active and inactive are the calls of the source. The rule behind the calls is not given here.

How the values were obtained:
COS7 [1] = test: Allosteric antagonist activity at human NPY4R T2.61 position mutant expressed in COS7 cells co-expressing Gqi5-alpha assessed as inhibition of PP-induced Ca2+ flux by Fluo-2 AM dye based fluorescent assay; type: cell-based
Procedure, shortened: (§1)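 COS7 cells transiently cotransfected overnight with 3 μg receptor-eYFP variant plasmid and 1 μg Δ6Gαqi4myr, reseeded next day. Fluo2-AM (2.4 μM) Ca²⁺ assay in HBSS/HEPES/probenecid pH 7.4. Compound concentration series added after 20 s baseline, PP at EC80 added 110 s later. Responses as x-fold over basal, normalized to 1 μM PP. N ≥ 3.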

COS7 [2] = test: Allosteric antagonist activity at human NPY4R F7.35 position mutant expressed in COS7 cells co-expressing Gqi5-alpha assessed as inhibition of PP-induced Ca2+ flux by Fluo-2 AM dye based fluorescent assay; type: cell-based; procedure, shortened: as §1
[3] = biological target: Neuropeptide Y receptor type 4 (Mus musculus); test: Allosteric antagonist activity at NPY4R in mouse descending colon mucosa assessed as reduction in rPP-induced ion transport by electrophysiology
[4] = biological target: T1, Neuropeptide Y receptor type 2 (Mus musculus) (UniProt P97295); test: Allosteric antagonist activity at NPY2R in mouse descending colon mucosa assessed as reduction in PYY-induced ion transport at 30 uM by electrophysiology
T1 sequence (whole entry): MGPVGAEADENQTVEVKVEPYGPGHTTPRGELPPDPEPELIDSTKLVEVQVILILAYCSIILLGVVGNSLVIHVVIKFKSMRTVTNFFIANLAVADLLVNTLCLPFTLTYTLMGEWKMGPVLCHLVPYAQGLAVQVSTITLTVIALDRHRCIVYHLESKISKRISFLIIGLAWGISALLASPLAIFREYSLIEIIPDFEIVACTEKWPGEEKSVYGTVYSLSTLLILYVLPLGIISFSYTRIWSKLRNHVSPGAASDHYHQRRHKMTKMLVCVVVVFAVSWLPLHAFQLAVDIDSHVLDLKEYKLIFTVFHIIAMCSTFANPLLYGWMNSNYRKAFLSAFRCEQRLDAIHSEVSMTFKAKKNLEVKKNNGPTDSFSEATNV

COS7 [5] = test: Allosteric antagonist activity at human NPY4R A3.29 position mutant expressed in COS7 cells co-expressing Gqi5-alpha assessed as inhibition of PP-induced Ca2+ flux by Fluo-2 AM dye based fluorescent assay; type: cell-based; procedure, shortened: as §1
COS7 [6] = test: Allosteric antagonist activity at human NPY4R S3.28 position mutant expressed in COS7 cells co-expressing Gqi5-alpha assessed as inhibition of PP-induced Ca2+ flux by Fluo-2 AM dye based fluorescent assay; type: cell-based; procedure, shortened: as §1
COS7 [7] = test: Allosteric antagonist activity at human NPY4R Q3.32 position mutant expressed in COS7 cells co-expressing Gqi5-alpha assessed as inhibition of PP-induced Ca2+ flux by Fluo-2 AM dye based fluorescent assay; type: cell-based; procedure, shortened: as §1
[8] = biological target: T2, Neuropeptide Y receptor type 5 (Mus musculus) (UniProt O70342); test: Allosteric antagonist activity at NPY5R in mouse descending colon mucosa assessed as reduction in rPP-induced ion transport at 30 uM by electrophysiology
T2 sequence (whole entry): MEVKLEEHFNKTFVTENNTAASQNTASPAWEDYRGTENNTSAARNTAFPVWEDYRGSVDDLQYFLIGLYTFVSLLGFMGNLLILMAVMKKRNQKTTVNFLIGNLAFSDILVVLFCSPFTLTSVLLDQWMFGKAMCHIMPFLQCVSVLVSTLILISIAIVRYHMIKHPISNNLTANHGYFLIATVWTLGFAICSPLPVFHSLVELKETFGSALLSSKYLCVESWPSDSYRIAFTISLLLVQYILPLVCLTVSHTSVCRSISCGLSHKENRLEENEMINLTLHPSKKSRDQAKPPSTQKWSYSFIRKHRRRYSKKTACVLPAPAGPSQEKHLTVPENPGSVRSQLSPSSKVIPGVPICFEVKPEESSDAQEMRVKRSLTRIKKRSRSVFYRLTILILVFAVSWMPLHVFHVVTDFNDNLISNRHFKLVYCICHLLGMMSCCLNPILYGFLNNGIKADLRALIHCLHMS
Procedure, shortened: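 Mouse descending colon mucosae (0.14 cm² exposed) in Ussing chambers, Krebs−Henseleit both sides, oxygenated, 37 °C, voltage-clamped at 0 mV. After stable basal Isc (20 min), DMSO (0.3%) or antagonist 300 nM–30 μM added basolaterally, then VIP 10 nM (10−15 min), then rPP 30 nM to lower Isc, then PYY 10 nM 15 min later. Isc changes pooled, mean ± SEM, N = 5.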

COS7 [9] = test: Allosteric antagonist activity at human NPY4R L7.36 position mutant expressed in COS7 cells co-expressing Gqi5-alpha assessed as inhibition of PP-induced Ca2+ flux by Fluo-2 AM dye based fluorescent assay; type: cell-based; procedure, shortened: as §1
[10] = biological target: T3, Neuropeptide Y receptor type 4 (Homo sapiens, UniProt P50391); test: Allosteric antagonist activity at […]-tagged human NPY4R expressed in COS7 cells co-expressing Gqi5-alpha assessed as inhibition of PP-induced Ca2+ flux by Fluo-2 AM dye based fluorescent assay relative to control; type: functional, cell-based; settings: read-out: IC50
T3 sequence (P50391 whole entry): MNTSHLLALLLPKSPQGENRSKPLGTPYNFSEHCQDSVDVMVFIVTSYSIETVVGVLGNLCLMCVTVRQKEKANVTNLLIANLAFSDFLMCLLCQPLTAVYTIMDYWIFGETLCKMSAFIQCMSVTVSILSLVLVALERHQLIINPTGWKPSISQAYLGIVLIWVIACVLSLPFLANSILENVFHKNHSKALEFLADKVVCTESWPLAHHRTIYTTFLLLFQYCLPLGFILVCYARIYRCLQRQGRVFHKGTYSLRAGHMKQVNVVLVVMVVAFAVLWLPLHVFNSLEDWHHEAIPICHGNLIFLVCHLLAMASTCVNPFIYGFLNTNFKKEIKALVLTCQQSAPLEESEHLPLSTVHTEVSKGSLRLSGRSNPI

COS7 [11] = test: Allosteric antagonist activity at human NPY4R F4.60 position mutant expressed in COS7 cells co-expressing Gqi5-alpha assessed as inhibition of PP-induced Ca2+ flux by Fluo-2 AM dye based fluorescent assay; type: cell-based; procedure, shortened: as §1
[12] = biological target: T1, Neuropeptide Y receptor type 2 (Mus musculus); test: Allosteric antagonist activity at NPY2R in mouse descending colon mucosa assessed as reduction in PYY-induced ion transport at 0.3 to 30 uM by electrophysiology; settings: dose 0.3-30 µM
[13] = biological target: T4, Neuropeptide Y receptor type 1 (Mus musculus) (UniProt Q04573); test: Allosteric antagonist activity at NPY1R in mouse descending colon mucosa assessed as reduction in PYY-induced ion transport at 30 uM by electrophysiology
T4 sequence (whole entry): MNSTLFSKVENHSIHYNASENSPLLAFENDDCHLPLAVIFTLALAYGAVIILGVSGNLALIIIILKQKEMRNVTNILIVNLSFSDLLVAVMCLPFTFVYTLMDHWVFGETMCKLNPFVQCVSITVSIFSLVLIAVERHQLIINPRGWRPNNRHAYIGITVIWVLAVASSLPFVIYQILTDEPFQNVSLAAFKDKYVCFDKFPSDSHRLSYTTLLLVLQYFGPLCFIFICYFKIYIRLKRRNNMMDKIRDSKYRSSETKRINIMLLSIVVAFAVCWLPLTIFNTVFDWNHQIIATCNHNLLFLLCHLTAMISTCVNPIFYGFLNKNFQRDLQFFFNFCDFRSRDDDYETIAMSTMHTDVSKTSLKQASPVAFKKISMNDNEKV

COS7 [14] = test: Allosteric antagonist activity at human NPY4R Q2.58 position mutant expressed in COS7 cells co-expressing Gqi5-alpha assessed as inhibition of PP-induced Ca2+ flux by Fluo-2 AM dye based fluorescent assay; type: cell-based; procedure, shortened: as §1
[15] = biological target: T3, Neuropeptide Y receptor type 4; test: Allosteric antagonist activity at […]-tagged human NPY4R expressed in COS7 cells co-expressing Gqi5-alpha assessed as inhibition of PP-induced inositol phosphate accumulation by IP-one assay; type: functional, cell-based; settings: filed as allosteric antagonist
Procedure, shortened: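 IP-One Gq HTRF assay in COS7 cells stably expressing Y4R-eYFP and Δ6Gαqi4myr, 8000 cells/well seeded overnight. Compound or DMSO added, then PP stimulation in HBSS + 20 mM LiCl for 1 h at 37 °C. Cells lysed with kit antibody reagents. Emission read at 665 and 620 nm.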

COS7 [16] = test: Allosteric antagonist activity at human NPY4R Y1.39 position mutant expressed in COS7 cells co-expressing Gqi5-alpha assessed as inhibition of PP-induced Ca2+ flux by Fluo-2 AM dye based fluorescent assay; type: cell-based; settings: dose 15.0 µM; procedure, shortened: as §1
COS7 [17] = test: Allosteric antagonist activity at human NPY4R Y2.64 position mutant expressed in COS7 cells co-expressing Gqi5-alpha assessed as inhibition of PP-induced Ca2+ flux by Fluo-2 AM dye based fluorescent assay; type: cell-based; procedure, shortened: as §1
[18] = biological target: T4, Neuropeptide Y receptor type 1 (Mus musculus); test: Allosteric antagonist activity at NPY1R in mouse descending colon mucosa assessed as reduction in PYY-induced ion transport at 0.3 to 30 uM by electrophysiology; settings: dose 0.3-30 µM
COS7 [19] = test: Allosteric antagonist activity at human NPY4R W2.70 position mutant expressed in COS7 cells co-expressing Gqi5-alpha assessed as inhibition of PP-induced Ca2+ flux by Fluo-2 AM dye based fluorescent assay; type: cell-based; procedure, shortened: as §1
[20] = biological target: T3, Neuropeptide Y receptor type 4; test: Allosteric antagonist activity at […]-tagged human NPY4R expressed in COS7 cells co-expressing Gqi5-alpha assessed as inhibition of PP-induced Ca2+ flux by Fluo-2 AM dye based fluorescent assay; type: functional, cell-based; settings: filed as allosteric antagonist

IC50 [3]: 3800 nM
inhibition ([3]; filed as allosteric antagonist): Dose-dependent effect
inhibition [4]: inactive
inhibition [8]: inactive
IC50 [10]: 2700 nM
inhibition [12]: inactive
inhibition [13]: inactive
inhibition [15]: Active
inhibition [18]: inactive
Kb [20]: 380 nM
inhibition [20]: Dose-dependent effect
pKb [20]: 6.4
Compound: CS(=O)(=O)N1CCCC[C@H]1C(=O)Nc1nc2cc3c(cc2s1)OCCO3
inhibition (COS7 [1]): inactive
inhibition (COS7 [2]): inactive
inhibition (COS7 [5]): inactive
inhibition (COS7 [6]): inactive
inhibition (COS7 [7]): inactive
inhibition (COS7 [9]): inactive
inhibition (COS7 [11]): inactive
inhibition (COS7 [14]): inactive
inhibition (COS7 [16]): inactive
inhibition (COS7 [17]): inactive
inhibition (COS7 [19]): inactive
